The values below come from ChEMBL document CHEMBL4261652, “Modifying aroylhydrazone prochelators for hydrolytic stability and improved cytoprotection against oxidative stress” (Bioorg Med Chem, 2018).

Structures are written as SMILES. Activity calls are given as the source filed them. The calls are words filed in the database; no cut-off is given here.

The subject of data set [1] is ARPE-19. The data set can be described thus: Cytoprotective activity against H2O2-induced oxidative stress in human ARPE19 cells at 25 uM pretreated for 5 hrs followed by H2O2-stimulation and measured after 19 hrs by CellTiter-Blue assay. In kind it is functional, cell-based. An outline of the steps: (§1)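 ARPE-19 cells grown to confluence in 1:1 DMEM/F12 with 10% FBS, 37 °C, 5% CO2; washed with MEM, pre-treated 5 h with compound, then H2O2 added to 200 μM final; viability read 19 h later by CellTiter-Blue, as percent of untreated control; triplicate runs, mean ± SD.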
For orientation: The colour change of resazurin is a common sign of viable cells or microbes.

In data set [2] the test system is ARPE-19. As to the kind of experiment: Cytoprotective activity against paraquat-induced oxidative stress in human ARPE19 cells pretreated for 5 hrs followed by paraquat-stimulation and measured after 48 hrs by CellTiter-Blue assay. The data set is classed as functional, cell-based.
A short description of data set [3]: Iron chelating activity of the compound assessed as recovery of calcein fluorescence from calcein-Fe3+ complex at 4 uM preincubated with H2O2 for 12 hrs followed by addition to calcein-Fe3+ complex measured after 2 hrs by fluorescence assay relative to control. In short, it runs like this:
(§2)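 Compound at 100 μM in PBS pH 7.4, prepared fresh, either used directly or first incubated 12 h with 5 mM H2O2. Then brought to 4 μM with 2 μM Fe3+-calcein (preformed 4 h from ferric ammonium citrate and calcein) in PBS, equilibrated 2 h at 25 °C; emission read 485/535 nm, as percent of free calcein; n = 3.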

Data set [4] concerns ARPE-19. The data set can be described thus: Cytotoxicity against human ARPE19 cells up to 100 uM after 24 hrs by CellTiter-Blue assay. In kind it is cell-based. As to conditions: arpe-19, 24 h.
The nature of data set [5]: Hydrolytic stability of compound in D2O/5% DMSO-d6 solvent at 200 uM after 1 hr by 1H-NMR spectroscopy. In kind it is physicochemical. As to conditions: read-out: Stability.
For data set [6], the system named is ARPE-19. The data set can be described thus: Cytotoxicity against human ARPE19 cells up to 100 uM after 72 hrs by CellTiter-Blue assay. In kind it is cell-based. Conditions: arpe-19, 72 h. In short, it runs like this:
(§3)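 Confluent ARPE-19 monolayers washed three times with MEM, then exposed 72 h to compound at 5–100 μM in MEM containing up to 1% DMSO; viability by CellTiter-Blue; triplicate runs, standard deviations.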

The nature of data set [7]: Hydrolytic stability in pH 7.4 PBS buffer at 100 uM by UV-Vis spectrophotometric analysis. The data set is classed as physicochemical. Conditions: pH 7.4, 100 µM, TDE = time-dependent effect. In short, it runs like this: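 UV-Vis monitoring of prochelator in PBS pH 7.4 at 1-min intervals over 30 min in 1-cm quartz cuvettes; hydrazide plus aldehyde (100 μM each) mixtures followed as reference.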

Data set [8] is described as follows: Iron chelating activity of the compound assessed as recovery of calcein fluorescence from calcein-Fe3+ complex by measuring iron binding constant at 4 uM measured after 2 hrs by fluorescence assay. In short, it runs like this:
as §2

A short description of data set [9]: Hydrolytic stability of compound in D2O/2% DMSO-d6 solvent at 200 uM preincubated for 1 hr followed by H2O2 addition measured after 24 hrs by 1H-NMR spectroscopy. The data set is classed as physicochemical. As to conditions: D2O/2% DMSO-d6 with H2O2 added; read-out: Stability.
Data set [10] in a line: Hydrolytic stability in PBS of pH 7.4 assessed as equilibrium constant for hydrolytic product formation after 1 hr measured at 1 min intervals over 30 mins by UV-Vis spectrophotometric analysis. In kind it is physicochemical. As to conditions: buffer, pH 7.4, 1 h. An outline of the steps:
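K measured by UV-Vis on equilibrated prochelator solutions in PBS pH 7.4 at several starting concentrations. Absorbances at 263 and 321 nm, with extinction coefficients from linear calibration plots, gave equilibrium concentrations of prochelator, hydrazide and aldehyde; K = [INH][FBA]/[prochelator].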

Data set [11] concerns ARPE-19. As to the kind of experiment: Cytoprotective activity against paraquat-induced oxidative stress in human ARPE19 cells up to 100 uM pretreated for 5 hrs followed by paraquat-stimulation and measured after 48 hrs by CellTiter-Blue assay. The data set is classed as functional, cell-based.
Data set [12] has as its system ARPE-19. As to the kind of experiment: Cytoprotective activity against H2O2-induced oxidative stress in human ARPE19 cells at 25 to 50 uM pretreated for 5 hrs followed by H2O2-stimulation and measured after 19 hrs by CellTiter-Blue assay. The data set is classed as functional, cell-based. In short, it runs like this: as §1
The nature of data set [13]: Solubility of the compound in aqueous buffer at >50 uM. In kind it is physicochemical.
A short description of data set [14]: Iron chelating activity of the compound assessed as recovery of calcein fluorescence from calcein-Fe3+ complex by measuring iron binding constant at 4 uM preincubated with H2O2 for 12 hrs followed by addition to calcein-Fe3+ complex measured after 2 hrs by fluorescence assay. An outline of the steps:
as §2

The test system of data set [15] is ARPE-19. As to the kind of experiment: Cytoprotective activity against H2O2-induced oxidative stress in human ARPE19 cells up to 100 uM pretreated for 5 hrs followed by H2O2-stimulation and measured after 19 hrs by CellTiter-Blue assay. The data set is classed as functional, cell-based. In short, it runs like this:
as §1

Data set [16] concerns ARPE-19. As to the kind of experiment: Cytoprotective activity against paraquat-induced oxidative stress in human ARPE19 cells assessed as cell viability at 100 uM pretreated for 5 hrs followed by paraquat-stimulation and measured after 48 hrs by CellTiter-Blue assay. The data set is classed as functional. Conditions: read-out: Activity.
A short description of data set [17]: Hydrolytic stability of compound in D2O/5% DMSO-d6 solvent at 500 uM preincubated for 1 hr followed by H2O2 addition measured after 24 hrs by 1H-NMR spectroscopy. In kind it is physicochemical. Conditions: D2O/5% DMSO-d6 with H2O2 added; read-out: Stability.
Data set [18] is described as follows: Hydrolytic stability of compound in D2O/5% DMSO-d6 solvent at 500 uM after 1 hr by 1H-NMR spectroscopy. In kind it is physicochemical. An outline of the steps:
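1H NMR in D2O: prochelator at 500 μM with 5% DMSO-d6, or at 200 μM with 2% DMSO-d6, equilibrated 1 h before spectra; activation by H2O2 added to 25 mM final (10 mM in the 200 μM case), reacting 12 h; aromatic peaks integrated.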

The test system of data set [19] is ARPE-19. The data set can be described thus: Cytotoxicity against human ARPE19 cells assessed as reduction in cell viability at 100 uM after 72 hrs by CellTiter-Blue assay. In kind it is cell-based. As to conditions: arpe-19, 72 h. In short, it runs like this:
as §3

The subject of data set [20] is ARPE-19. The data set can be described thus: Cytotoxicity against human ARPE19 cells up to 100 uM over 72 hrs by CellTiter-Blue assay. In kind it is cell-based. As to conditions: arpe-19, 72 h. An outline of the steps:
as §3

Data set [21] is described as follows: Hydrolytic stability in PBS of pH 7.4 at 50 uM after 1 hr by UV-Vis spectrophotometric analysis. Conditions: buffer, pH 7.4, 1 h. In kind it is physicochemical.
In data set [22] the test system is ARPE-19. As to the kind of experiment: Cytoprotective activity against paraquat-induced oxidative stress in human ARPE19 cells assessed as cell viability restoration at 100 uM after 48 hrs relative to control. The data set is classed as functional. In short, it runs like this: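 ARPE-19 cells were grown to confluence in 1:1 DMEM/F12 with 10% FBS at 37 °C and 5% CO2, then washed with MEM. Cells were co-incubated in MEM with 10 mM paraquat plus compound for 48 h, with no pre-incubation step. Viability was read by CellTiter-Blue and expressed as % of the untreated MEM-only control. Triplicate runs, SD.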

Data set [23] can be described thus: Cytotoxicity against rat H9c2 cells after 72 hrs by neutral red uptake assay. As to conditions: read-out: TC50. In kind it is cell-based.

`CC1(C)OB(c2cc3c(cc2/C=N/NC(=O)c2ccncc2)OCO3)OC1(C)C`: in the data set with ARPE-19 [1], the outcome was Active. Moreover, the Activity result is “Dose-dependent effect” in the data set with ARPE-19 [2], 75% in data set [3], “Non-Toxic” in the data set on ARPE-19 [4] and “Non-Toxic” in the data set on ARPE-19 [6]. Moreover, the remaining at 1 h, 200 µM in [5] was 80%. Further, in data set [7], the Stability entry is given as “Tde”. For the same molecule, the outcome in [8] was inactive. In [9], the remaining at 24 h, 200 µM came to 45%. The K in [10] was 8 ×10⁻⁶ M.

As to `CC1(C)OB(c2ccccc2/C=N/NC(=O)c2ccncc2)OC1(C)C`, the Activity is 50% in data set [3], “Non-Toxic” with ARPE-19 [4] and “Non-Toxic” in the data set on ARPE-19 [6]. Also, the outcome (with ARPE-19 [11]; in data set [8]) was inactive. Moreover, the result with ARPE-19 [12] was Active. For the same molecule, the K in [10] was determined as 1.5 ×10⁻⁵ M.

In the case of `COc1ccc(/C=N/NC(=O)c2ccncc2)c(O)c1`, the solubility entry in data set [13] was “Insoluble”.

Consider `O=C(N/N=C/c1ccccc1O)c1ccncc1` [SALINAZID], for which the Activity entry was “Non-Toxic” in the data set with ARPE-19 [4] and more than 90% in data set [8]. In addition, the log(activity) in [14] was -23.

In the case of `CNC(=S)N/N=C/c1ccccc1B1OC(C)(C)C(C)(C)O1`, the outcome (in data set [3]; in [8]; in the data set on ARPE-19 [15]) was inactive. Besides, the Activity result in the data set with ARPE-19 [4] was “Non-Toxic”.

As for `CC1(C)OB(c2ccccc2/C=N/NC(=S)Nc2ccccc2)OC1(C)C`, the outcome (in data set [3]; with ARPE-19 [11]; in [8]) was inactive. In addition, the Activity entry in the data set on ARPE-19 [4] is “Non-Toxic”. In addition, in the data set with ARPE-19 [12], the result was Active.

For the molecule `COc1ccc(O)c(/C=N/NC(=O)c2ccncc2)c1`, the Activity entry in the data set with ARPE-19 [4] was “Non-Toxic”; in data set [8], more than 90%.

Consider `COc1ccc(/C=N/NC(=O)c2cccnc2)c(O)c1`, for which the Activity result was “Non-Toxic” in the data set on ARPE-19 [4] and more than 90% in [8].

As for `COc1ccc(B2OC(C)(C)C(C)(C)O2)c(/C=N/NC(=O)c2ccncc2)c1`, the result in the data set on ARPE-19 [1] was Active. The Activity in data set [3] is 60%; in the data set on ARPE-19 [4] it was “Non-Toxic”; in the data set on ARPE-19 [19], 20%; in the data set on ARPE-19 [20] it was “Toxic”. In addition, in the data set on ARPE-19 [16], the viability at 100 µM was determined as 30%. Also, the remaining at 24 h, 500 µM in data set [17] turned out to be 67%. Moreover, in data set [18] (D2O/5% DMSO-d6, read-out: Stability), the remaining at 1 h, 500 µM was determined as 85%. Moreover, the Stability result in [7] is “Tde”. Further, the outcome in data set [8] was inactive. Besides, the K in data set [10] was determined as 1.1 ×10⁻⁵ M.

With `COc1ccc(/C=N/NC(=O)c2cccnc2)c(B2OC(C)(C)C(C)(C)O2)c1`, the outcome in [3] and in [8] was inactive. Also, the Activity result in the data set on ARPE-19 [4] is listed as “Non-Toxic”.

As to `O=C(N/N=C/c1ccc(Cl)cc1B(O)O)c1ccncc1`, the outcome in data set [3] and in [8] was inactive. In addition, the Activity result with ARPE-19 [4] was “Non-Toxic”.

As for `CNC(=S)N/N=C/c1ccccc1O`, the Activity result with ARPE-19 [4] is on record as “Non-Toxic”. Further, the result (in data set [8]; in the data set with ARPE-19 [15]) was inactive.

Consider `COc1ccc(/C=N/NC(=O)c2ccncc2)cc1B1OC(C)(C)C(C)(C)O1`, for which the outcome (in [3]; in the data set on ARPE-19 [11]; in data set [8]; with ARPE-19 [15]) was inactive. Moreover, the Activity entry in the data set on ARPE-19 [4] is given as “Non-Toxic”. Further, the Stability result is “Stable” in [21] and “Stable” in [18] (1 h, 500 µM).

For `Oc1ccccc1/C=N/NC(=S)Nc1ccccc1`, the Activity result with ARPE-19 [4] was “Non-Toxic”. Also, the outcome in data set [8] was inactive.

Take `C/C(=N\NC(=O)c1ccncc1)c1ccccc1OCc1ccc(B2OC(C)(C)C(C)(C)O2)cc1`: the Activity result is “Dose-dependent effect” in the data set on ARPE-19 [2], 40% in the data set on ARPE-19 [22] and 25% in the data set with ARPE-19 [19]. Further, the CC50 at 72 h in data set [23] was 37.1 µM.
